Measurements published in the EternaBench riboswitch data.

Tested on: MS2 coat protein
Assay: apparent Kd, MS2 coat protein; higher = weaker binding; RNA-MaP array; FMN 200 µM where present
In short: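 Designs were transcribed by stalled E. coli RNA polymerase on Illumina sequencing-chip clusters. They were titrated with SNAP-549-labelled MS2 coat protein from 0.7 or 1.5 nM, doubling to 3 µM, in 100 mM Tris-HCl pH 7.5, 80 mM KCl, 4 mM MgCl2, BSA, DTT, yeast tRNA and Tween-20, without and then with constant ligand. The apparent Kd is the median of filtered per-cluster fits after normalisation of green signal to red-channel RNA signal and control-cluster median Fmax.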

[1] = designed as: OFF switch for flavin mononucleotide, no ligand
[2] = ligand present: flavin mononucleotide, designed as: OFF switch for flavin mononucleotide
[3] = designed as: ON switch for flavin mononucleotide, no ligand
[4] = ligand present: flavin mononucleotide, designed as: ON switch for flavin mononucleotide

Row | Sequence | apparent Kd [1] [nM] | apparent Kd [2] [nM] | apparent Kd [3] [nM] | apparent Kd [4] [nM]
1 | UCCCGUGUGGAAGGAUAUAGGACGAGGUGGGACAUGAGGAUCACCCAUGUGCUAGAAGGUCCGCAGCCGAUUGGCUUUUACGUG | 9.2 | 28.1 |  | 
2 | UUAAUUCGAAACAUGAGGAUCACCCAUGUGUUGUGGUUAAUAUAGGAUAUGAGGAUACUUUUUUGUCAGAAGGAUGAUGGUACU |  |  | 11.8 | 10.8
3 | CCGGAAUCCUAGGAUAUGCUAGACGAAAGUCUAGCAGAAGGAGGAACAUGAGGAUCACCCAUGUGUCCUACCGG | 18.6 | 25 |  | 
4 | AAGACGUGGGAAGGAUAUCUGGAAUAUCGGUCGAGAGAAGGUCCCUCGACAUGAGGAUCACCCAUGUAACGCGGUCUACCGUGU |  |  | 596 | 494
5 | UUUUAACAUGAGGAUCACCCAUGUGAGGAUAUCGAAAUUUAUAUUUAUAUUAAUUUAUCGAGAAGGCACAUUUU | 149 | 164 |  | 
6 | AGCAUGUAAGGAUAUGCAACACGACGUUCAAUCGUCGUGCCGCAGAAGGUACAUGAGGAUCACCCAUGUGCUCC | 104 | 129 |  | 
7 | UUUUUCUCAGGAUAUACAUGAGGAUCACCCAUGUAUAUUAGGAAUAAUACAUGGGAAUGUAGAAGGGAGCUCAU | 128 | 98.4 |  | 
8 | CUUUUGUGAGGAUAUCAGUAGUAAAUAAAUAAAUUAACUACUGAGAAGGCACAUGAGGAUCACCCAUGUUCCUU | 13 | 29.4 |  | 
9 | GCCAGGAUGUAAGGAUAUGCUGAGGAUAACUCAGCAGAAGGUACAUGAGGAUCACCCAUGUAAUCCAAUAAUAAAUAACCUGGC | 11.8 | 23.8 |  | 
10 | UGUCGUGUUCGAGGAUAUGAAACUAGGCCGGGCACUGUACACCCGCCUGUCUCAGAAGGCGGACAUGAGGAUCACCCAUGUAAA | 294 | 22.1 |  | 
11 | UGAUAGGACAGAGGAUAUACAGAUAGGAUCUACUAUCAAACAAUCCUGACAUGAGGAUCACCCAUGUAGAAGGCUGUCCUAUCU | 22.5 | 86.5 |  | 
12 | UCCUCUUUGAAGAAGGCGUGGUUAUGCUAGCCGCGAGGAUAUUCACAUGAGGAUCACCCAUGUGGAUUUCAGUCCGCUCAAAAC | 10.2 | 22.9 |  | 
13 | AUCUUUGACUUUACUAGAAUAGGGCAGGAUAUACAUGAGGAUCACCCAUGUUAAGCACGUAAGAGGUAGAAGGGCCCUUGUCAU | 16.1 | 13.6 |  | 
14 | GGUGGGAGGUAGACUGGACGGGCAACAUGAGGAUCACCCAUGUAGGAUAUCGUGUGUGUCAACGACGAGAAGGGCGUAGGCGGA | 20.3 | 17.1 |  | 
15 | UGUCGGAGCAGAGGAUAUUACAUGAGGAUCACCCAUGUAUGAACCAAUAGCUGGAAACAGCAAUGUAAGAAGGCUACUCCGACA | 5.41 | 31.4 |  | 
16 | AAGGAUAGAGGAUAUGCAUAGAUACAGAUUCAUGUAGAACUACAUGAGGAUCACCCAUGUAGAAGGCUAUCCUA | 18.6 | 50.8 |  | 
17 | GUAUCGUGAGGAUAUCUAGACUGACUUAGUACAUGUCAGCUGGAGAAGGCACAUGAGGAUCACCCAUGUGAUUA | 22.6 | 73.8 |  | 
18 | GUUAAUUAGUGAGGAUAUACAGUAUUUAAUACUGUAGAAGGCACAAUCCUCAAGACAUGAGGAUCACCCAUGUGAUAAUAAGAU | 54.4 | 203 |  | 
19 | GUGGUGAAUUAAGGAUAUCGAGUCUAGAUGUUAAACAUGAGGAUCACCCAUGUGGGUUGCGGUGUCGAGAAGGUAAUUUACGGG |  |  | 64.3 | 33.9
20 | CAUUUACAUGAGGAUCACCCAUGUGAGGAUAUGGAAUGGUUCAUUGUCUGACCUCCUUCUAGAAGGCACAUCUC | 29.6 | 30.5 |  | 
21 | ACAUGAGGAUCACCCAUGUUAAACGAGGAUAUUUGACUGCACAUGAGGUUCACCCAUGUCCUGCCGAAGAAGGUGUGAAUAAUU |  |  | 33.9 | 32.6
22 | GUAGCAUACCGAGGAUAUUCAUGGAAUAAAUAAACAUGAGGAUCACCCAUGUGGCGAAAGCCUAGGGAGAAGGCGGAAUGCUAC |  |  | 269 | 446
23 | AUGAAAUACUAGCACGGCGCGGCACAGGAUAUGCCUCAACAUGAGGAUCACCCAUGUCACUGUAGGUAGAAGGGUGUUAGCGAA |  |  | 18.4 | 5.52
24 | UUAUUAAAUGUAGGAUAUGCAUAUUAUUAUUAUGCAGAAGGACAUGAGGAUCACCCAUGUAUAUUAUUAUUAUUUAUUAUUUAU | 45.7 | 61.7 |  | 
25 | CAAUUCCGAGGAUAUACAUGAGGAUCACCCAUGUCGGGCCUCAGCGUUUAGCGCCUCAGUAGAAGGCGGGUUUC | 28.3 | 34.8 |  | 
26 | GCGUGACAUGAGGAUCACCCAUGUGAGGAUAUCUGGAUAAUUUUUAUUUUAGAUAUCCAGAGAAGGCACAUGCU | 63.8 | 156 |  | 
27 | GGUGGUUGAGGAUAUACGAACAUGUCGCCAGAUGUCAUGGUACAUGAGGAUCACCCAUGUAGAAGGUGGUUGUC | 357 | 576 |  | 
28 | ACUAGAUGAGGAUAUGCAUAUUUUCGUGUUCUUCUAGAUUAACAUGAGGAUCACCCAUGUAGAAGGCGUCAUUU | 15.7 | 18.4 |  | 

Row | Sequence | apparent Kd [1] [nM] | apparent Kd [2] [nM] | apparent Kd [3] [nM] | apparent Kd [4] [nM]
29 | AAUAUGUUGCAGAAGGUUAUAUUUUUUUCGUACCUCAUGACAUGAGGAUCACCCAUGUAUUUGUUGAAGGAUAUGCAAUAUAUU | 21.5 | 17.7 |  | 
30 | UGUAUGUAGGCAGGAUAUACAUGAAUAUAUAUGAUGUAGUAUGAUGUAACAUGAGGAUCACCCAUGUAGAAGGGCCAGUGUAUA | 102 | 164 |  | 
31 | GCAUUUAAUACAGGAUAUGUAAGUAUACAUUAGAUUGGUAUAGUCACAACAACAGAAGGGUAGAACAUGAGGAUCACCCAUGUA |  |  | 97.3 | 62.9
32 | UUUUGGCAUGUAGGAUAUGGGUCCGAUUAGGAUUUAGAAGGACAUGAGGAUCACCCAUGUGCAUUUAAUUGGUCUUUAUUUUUU | 64.1 | 85.6 |  | 
33 | UAAAAGAAAGUAAGGAUAUCUAAAUUGGAAAAGAGAGAGAAGGUACAUGAGGAUCACCCAUGUAGGGUAUCCGG | 52.1 | 72.8 |  | 
34 | GAUCCACAUGAGGAUCACCCAUGUGAGGAUAUGUUGUUAGCUUUUUGCCGUAAGCCAUAUAGAAGGCACGGGUG | 20.1 | 22.3 |  | 
35 | UAAUUUUUAGUAAGGAUAUCGGUCCCAAGGGACAACGAGAAGGUACAUGAGGAUCACCCAUGUGAUUAAAGAAU | 28.2 | 221 |  | 
36 | UAUAUAUAGUAAGGAUAUGUAAUUAUUUUAUACACAGAAGGUACUGACAUGAGGAUCACCCAUGUUUUAGUGUGGGCAUGUAGA | 55.3 | 86.5 |  | 
37 | AUAAUUUUAUUUUUCUAUUUCAUCAGAAGGCAUUACAUGAGGAUCACCCAUGUUUUGGAUAGUAAUGAGGAUAUGAUAUGGUUA | 10.2 | 18.6 |  | 
38 | CCGGAAACGGGUAGCUGACAUGAGGAUCACCCAUGUGAAUCUGAGGAUAUGGAUCCUAAUUGGAUCCAGAAGGCAGUCAGCUAC |  |  | 615 | 61.4
39 | GAAAUUCGGGCAGGAUAUGGGUGCCGUCAAGACAUGAGGAUCACCCAUGUCCCAUGCACGAGCGCUCAGAAGGGCUCAUUGCAG |  |  | 20.8 | 22
40 | CGUAUUAUUCAGAAGGCACUUCUCAUGUUACAUGAGGAUCACCCAUGUUUGUGAGGAUAUGAAUAUAGUUGUUGGUGUAUUAUA | 7.25 | 8.59 |  | 
41 | CUAUUUUGUGCCUCAUGUACAUGAGGAUCACCCAUGUUAACUUAGGAUAUAUUUAUAUUGUUAGAGUAGAAGGAAGUACAAUUU | 30.2 | 27.1 |  | 
42 | AAAAUCACAUGAGGAUCACCCAUGUACCGAGCUAGGGCUACAUAGGAUAUGACAAGUAUAGCUUGUCAGAAGGGUGAGUCUCGC |  |  | 166 | 258
43 | GUAGCUAGUACAGGAUAUUAGUGUGUGUAAUAUUGAGAAGGGUACAUGAGGAUCACCCAUGUGAUCAAUCACUGUUAAGGUUGC | 80.4 | 64 |  | 
44 | UAAAAUCAUGUAGGAUAUGCGUGGCGAAGCUAUGCAGAAGGACAUGAGGAUCACCCAUGUCUUACCUAGCGUACUAGGUUAAAG | 19.7 | 107 |  | 
45 | GAUAGAGAGCAGGAUAUCAUAGAAAUGUAUGAAUGAGAAGGGCUCACAUGAGGAUCACCCAUGUGGUCCUAGAU | 25.8 | 236 |  | 
46 | AAGUAGACGGUGAGGAUAUAGGUCGAAUGACCGAUCUAGAAGGCACAUGAGGAUCACCCAUGUGGGUAACGUCG | 17.8 | 20.7 |  | 
47 | AUGAGAAUUGUUAGGAUAUCCGUAAGUAAGUACUGGGAGAAGGGACAUGAGGAUCACCCAUGUGAUAGCCGACU | 102 | 80.6 |  | 
48 | CUUUCGUGAGGAUAUGUGGCUUAAAUCGUGAGAUCGAGGCUACAGAAGGCACAUGAGGAUCACCCAUGUUCCUC | 36 | 569 |  | 
49 | AGCGAACAGGCUAACAUGAGGAUCACCCAUGUGGACUCAUGGUAGGAUAUCGGGAAGGAGGAAACCGAGAAGGGCCGGUGAGCU |  |  | 254 | 62.8
50 | GCCUUAUCCGUCAGGAUAUACAGUUGUUAGUUGUUGUAGAAGGGACAUGAGGAUCACCCAUGUACAUUACAUUG | 21.2 | 22.6 |  | 
51 | AAAAAAAAGCCCAAGGAUAUCCGGAUGAAGACAUGAGGAUCACCCAUGUGAAAAAAAAAAUAUGAGGAGAAGGUGGGAAAAAAAAA |  |  | 83.6 | 61.6
52 | UGCCACCGGGAGAAGGGCAUACGUGAGGUCCUACAUAGUCACAUGAGGAUCACCCAUGUAGAAAUGCAGGAUAUCUCGUAGCAG | 6.93 | 13.4 |  | 
53 | AUAUGAUAGAUAGGAUAUACUGAGGUUGAAUGGGUAGAAGGAUCGAUAGGGAAGAAUACAUGAGGAUCACCCAUGUUGUGGAUU |  |  | 76.9 | 57.8
54 | GUAUCUCACUGAGGAUAUUUACGAUUAGUGUAGACAUGAGGAUCACCCAUGUGGCGUUAGUCACGGGAGAAGGCAGUGCGAUAC |  |  | 114 | 20
55 | CGUAUGUCAGGAUAUGCGCGCGAUCAUUACACUCGGAAUUGGCAGAAGGGACAUGAGGAUCACCCAUGUGGCCC | 34.4 | 37.4 |  | 
